Results reported in article PMC3501882 (Diabetes, 2012).
Residues, ends and D or L forms follow the SMILES beside them.

Legend:
[1] = type: physicochemical; conditions: poorly soluble peptides were used as suspensions in assays
BDC-2.5 T-cell clone = assay: IFN-γ response of T-cell clone to antigen; type: cell-based, NOD mouse; conditions: for IFN-γ response of BDC-2.5 to peptide (in words): increasing peptide concentrations, before and after TGase treatment, Fig. 1B, 1C
[2] = tested on: guinea pig transglutaminase; conditions: increasing putrescine 0.06–15.6 mmol/L in the reaction mixture; gel lanes 2–10
PD-12.4.4 T-cell clone = assay: IFN-γ response of insulin-reactive T-cell clone to antigen; type: cell-based, NOD mouse; conditions: for IFN-γ response of PD-12.4.4 to peptide (in words): increasing peptide concentrations, Fig. 1A, 1D
[3] = tested on: CD4 T cells from BDC-2.5 TCR-Tg mice; assay: T-cell proliferation assay; type: cell-based, mouse; conditions: for Proliferative response of BDC-2.5 TCR-Tg CD4 T cells (in words): Fig. 2A, WE14 at 200 μg/mL (120 μmol/L)
Outline: (§1)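 Spleen cells from TCR-transgenic NOD mice (2–5 months old) labeled with 2.5 μmol/L CFSE. Cultured at 1 × 10^6/well with peptide antigen, medium, or anti-CD3ε 0.1 μg/mL for 4 days. Cells stained for CD4 and analysed by flow cytometry, gated on CD4/lymphocyte events. Read-out: percentage of divided cells, mean and SD per mouse over two independent experiments.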

[4] = tested on: CD4 T cells from BDC-6.9 TCR-Tg mice; assay: T-cell proliferation assay; type: cell-based, mouse; conditions: Fig. 2A; negative control T cells
Outline: as §1

For `CSCC[C@H](NC(=O)[C@H](CCCNC(=N)N)NC(=O)[C@H](CO)NC(=O)[C@@H](N)Cc1c[nH]c2ccccc12)C(=O)N[C@@H](CC(=O)O)C(=O)N[C@@H](CCC(N)=O)C(=O)N[C@@H](CC(C)C)C(=O)N[C@@H](C)C(=O)N[C@@H](CCCCN)C(=O)N[C@@H](CCC(=O)O)C(=O)N[C@@H](CC(C)C)C(=O)N[C@H](C(=O)N[C@@H](C)C(=O)N[C@@H](CCC(=O)O)C(=O)O)[C@@H](C)O` [WE14] (H-WSRMDQLAKELTAE-OH), the “Solubility in water (in words)” value [1] was “solubilized directly in sterile water”.
In the case of `NCCCCN` [putrescine], the “Effect of putrescine on antigenicity of β-Mem positive control antigen” value (BDC-2.5 T-cell clone; data not shown) was “did not affect the antigenicity”, the “Effect of inhibitor in TGase reaction on BDC-2.5 response to converted peptide” value (BDC-2.5 T-cell clone; increasing putrescine 0.06–15.6 mmol/L, Fig. 6A top, lanes 2–10) was “diminished T-cell responses” and the “Effect of inhibitor on TGase-catalysed WE14 oligomerization” value [2] was “decreasing peptide oligomerization”.
In the case of DTKVMKCVLEVISD [ChgA29–42], the “Effect of TGase treatment on antigenicity of the peptide” value (BDC-2.5 T-cell clone; BDC-2.5 (for WE14 also BDC-10.1 and BDC-9.46), IFN-γ ELISA) was “did not lead to an increase of antigenicity”, the “IFN-γ response of BDC-2.5 to peptide (in words)” value (BDC-2.5 T-cell clone) was “not antigenic” and the “IFN-γ response of PD-12.4.4 to peptide at 66 μg/mL” value (PD-12.4.4 T-cell clone; 66 μg/mL (42 μmol/L), in the absence of TGase) was “very small PD-12.4.4 response”. The “IFN-γ response of PD-12.4.4 to peptide (in words)” value (PD-12.4.4 T-cell clone) was “not antigenic at higher or lower peptide concentrations”, the “Proliferative response of BDC-2.5 TCR-Tg CD4 T cells (in words)” value [3] was “no proliferative response” and the “Proliferative response of BDC-6.9 TCR-Tg CD4 T cells (in words)” value [4] was “no proliferative response”. For the same molecule, the “Solubility in water (in words)” value [1] was “only poorly soluble in water”.
In the case of EKAHRPIWARMDAKK, the “Proliferative response of BDC-2.5 TCR-Tg CD4 T cells (in words)” value [3] was “responded”.
In the case of “FVKQHLCGSHLVEALYLVCGERGFFYTPMS [insulin B-chain]”, the “IFN-γ response of BDC-2.5 to peptide (in words)” value (BDC-2.5 T-cell clone) was “remain inactive”, the “Effect of TGase treatment on PD-12.4.4 response” value (PD-12.4.4 T-cell clone; Fig. 1D) was “not increased significantly” and the “IFN-γ response of PD-12.4.4 to peptide (in words)” value (PD-12.4.4 T-cell clone) was “responded”. For the same molecule, the “Solubility in water (in words)” value [1] was “only poorly soluble in water”.
With KCNTATCATQRLANFLVRSS [KS20] the “IFN-γ response of BDC-2.5 to peptide (in words)” value (BDC-2.5 T-cell clone) was “remain inactive”, the “IFN-γ response of PD-12.4.4 to peptide (in words)” value (PD-12.4.4 T-cell clone) was “did not respond” and the “Proliferative response of BDC-2.5 TCR-Tg CD4 T cells (in words)” value [3] was “no proliferative response”. The “Effect of TGase treatment of the peptide on T-cell proliferation” value ([3]; any peptide concentration tested, data not shown) was “did not alter the T-cell proliferation responses” and the “Proliferative response of BDC-6.9 TCR-Tg CD4 T cells (in words)” value [4] was “no proliferative response”.
In the case of WSRMDELAKELTAE [WE14-Q6E], the “IFN-γ response of BDC-2.5 to peptide (in words)” value (BDC-2.5 T-cell clone) was “no better than unmodified WE14” and the “Solubility in water (in words)” value [1] was “solubilized directly in sterile water”.
